Reference: ChEMBL document CHEMBL3352245, “Discovery of a series of aryl-N-(3-(alkylamino)-5-(trifluoromethyl)phenyl)benzamides as TRPA1 antagonists” (Bioorg Med Chem Lett, 2014)
pIC50: −log10 of the molar value. Values after ≈ are worked out from the molar mass of the structure shown.

Assays:
[1] = target: Transient receptor potential cation channel subfamily A member 1 (Homo sapiens, UniProt O75762); experiment: Antagonist activity at human TRPA1 expressed in HEK293-TREx cells assessed as change in calcium level by Fluo-4NW assay; type: cell-based
Method in brief: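 Human receptor; values are means of at least 2 experiments, with replicate error within 20% of value.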

[2] = Thermodynamic solubility of the compound in buffer at pH 7.4 by HPLC/UV detection method; type: physicochemical; conditions: read-out: Therm_solubility
Method in brief: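 Thermodynamic solubility in pH 7.4 buffer. Dissolved compound is quantified by HPLC with UV detection.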

[3] = Intrinsic clearance in human liver microsomes at 1 uM in presence of NADPH; type: ADME; conditions: read-out: CLH
Method in brief: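 Incubated with human liver microsomes at 1 mg/mL protein plus NADPH. Test compound at 1 μM.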

[4] = tested on: Plasma; experiment: Fraction unbound in human plasma at 10 uM by equilibrium dialysis method; type: ADME, cell-free
Method in brief: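 Test compound at 10 μM in human plasma. Binding is measured by equilibrium dialysis.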

[5] = Apparent permeability from apical to basolateral across human Caco2 cells at pH 7.4 at 10 uM by Transwell assay; type: ADME, cell-based; conditions: Caco-2, pH 7.4
Method in brief: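 Caco-2 monolayer in a Transwell format. Compound at 10 μM is applied apically and apical-to-basolateral apparent permeability is measured at pH 7.4.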

[6] = target: T1, Cytochrome P450 1A2 (Homo sapiens, UniProt P05177); experiment: Competitive inhibition of CYP1A2 in human liver microsomes by LC-MS/MS analysis; type: ADME
T1 sequence (P05177 whole entry): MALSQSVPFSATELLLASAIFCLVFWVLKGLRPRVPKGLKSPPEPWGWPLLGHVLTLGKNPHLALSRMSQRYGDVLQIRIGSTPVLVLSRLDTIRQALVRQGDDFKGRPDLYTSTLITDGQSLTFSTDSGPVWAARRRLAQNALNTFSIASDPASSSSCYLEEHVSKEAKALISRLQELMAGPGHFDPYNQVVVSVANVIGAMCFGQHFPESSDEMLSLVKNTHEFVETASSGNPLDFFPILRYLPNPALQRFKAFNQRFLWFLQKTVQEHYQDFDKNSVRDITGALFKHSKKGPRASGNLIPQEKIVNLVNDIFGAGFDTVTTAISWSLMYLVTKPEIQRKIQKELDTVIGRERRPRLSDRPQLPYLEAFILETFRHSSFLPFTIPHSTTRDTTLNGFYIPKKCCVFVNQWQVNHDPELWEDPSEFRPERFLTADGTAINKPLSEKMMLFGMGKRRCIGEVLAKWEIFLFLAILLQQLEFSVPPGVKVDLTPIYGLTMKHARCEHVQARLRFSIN
Method in brief: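 Competitive inhibition screen in human liver microsomes using standard probe substrates. Metabolites are detected by LC-MS/MS. The panel also covered 2C9, 2C19, 2D6 and 3A4.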

[7] = target: CYP2D6 (Homo sapiens, UniProt P10635); experiment: Time-dependent inhibition of CYP2D6 in human liver microsomes at 10 uM by LC-MS/MS analysis; type: ADME
Method in brief: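 IC50-shift screen for time-dependent inhibition in human liver microsomes with test compound at 10 μM. The panel also covered 1A2, 2C9 and 3A4.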

Transient receptor potential cation channel subfamily A member 1, sequence (O75762 whole entry): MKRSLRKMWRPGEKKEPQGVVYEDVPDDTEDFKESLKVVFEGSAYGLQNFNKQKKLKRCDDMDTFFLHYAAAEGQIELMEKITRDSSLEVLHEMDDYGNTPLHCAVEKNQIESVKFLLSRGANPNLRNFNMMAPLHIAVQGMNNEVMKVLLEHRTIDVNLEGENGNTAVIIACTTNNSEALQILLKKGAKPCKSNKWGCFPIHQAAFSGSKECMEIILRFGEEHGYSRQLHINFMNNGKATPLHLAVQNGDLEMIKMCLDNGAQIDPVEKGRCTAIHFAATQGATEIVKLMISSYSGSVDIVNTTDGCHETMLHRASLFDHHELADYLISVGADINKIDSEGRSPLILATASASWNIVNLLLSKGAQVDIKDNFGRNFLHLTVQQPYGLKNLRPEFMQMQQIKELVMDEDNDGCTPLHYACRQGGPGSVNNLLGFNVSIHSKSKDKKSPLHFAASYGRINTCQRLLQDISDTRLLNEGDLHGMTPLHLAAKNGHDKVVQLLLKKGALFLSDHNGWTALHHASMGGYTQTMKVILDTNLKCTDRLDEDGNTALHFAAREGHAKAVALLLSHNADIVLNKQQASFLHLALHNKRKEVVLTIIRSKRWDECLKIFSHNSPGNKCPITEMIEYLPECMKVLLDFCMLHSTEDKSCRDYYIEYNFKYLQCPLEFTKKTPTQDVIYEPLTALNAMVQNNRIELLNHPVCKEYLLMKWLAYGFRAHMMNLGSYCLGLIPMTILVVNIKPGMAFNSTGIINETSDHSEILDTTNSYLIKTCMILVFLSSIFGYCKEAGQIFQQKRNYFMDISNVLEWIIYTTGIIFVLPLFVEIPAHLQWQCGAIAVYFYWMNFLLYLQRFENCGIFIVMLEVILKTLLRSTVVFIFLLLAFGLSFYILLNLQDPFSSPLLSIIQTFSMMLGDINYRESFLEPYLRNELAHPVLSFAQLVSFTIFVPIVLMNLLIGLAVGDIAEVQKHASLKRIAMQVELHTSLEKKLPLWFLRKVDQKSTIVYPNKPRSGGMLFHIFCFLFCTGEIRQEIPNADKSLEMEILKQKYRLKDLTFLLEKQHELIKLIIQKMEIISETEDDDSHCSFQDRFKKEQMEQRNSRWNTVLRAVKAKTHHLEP
CYP2D6, sequence (P10635 whole entry): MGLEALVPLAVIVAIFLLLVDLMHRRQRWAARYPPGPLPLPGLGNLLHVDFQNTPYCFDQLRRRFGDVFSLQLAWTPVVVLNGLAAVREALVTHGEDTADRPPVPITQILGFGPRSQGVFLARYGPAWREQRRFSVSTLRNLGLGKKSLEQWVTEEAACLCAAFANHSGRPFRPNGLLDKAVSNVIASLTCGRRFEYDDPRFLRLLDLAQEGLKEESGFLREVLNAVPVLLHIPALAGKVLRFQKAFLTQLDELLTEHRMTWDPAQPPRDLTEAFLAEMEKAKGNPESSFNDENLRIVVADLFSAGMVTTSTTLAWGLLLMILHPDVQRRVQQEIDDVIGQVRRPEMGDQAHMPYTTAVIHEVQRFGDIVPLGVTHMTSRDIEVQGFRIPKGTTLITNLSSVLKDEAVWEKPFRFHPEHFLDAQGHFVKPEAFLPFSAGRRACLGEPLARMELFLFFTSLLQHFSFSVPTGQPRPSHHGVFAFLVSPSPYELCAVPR

| SMILES | pIC50 [1] | also measured |
| --- | --- | --- |
| CCCNc1cc(C)cc(NC(=O)c2c(F)cccc2F)c1 | 5.72 |  |
| O=C(Nc1cc(NCCc2ccccc2)cc(C(F)(F)F)c1)c1cccs1 | 5.41 |  |
| CCCOc1cc(NC(=O)c2c(F)cccc2F)cc(C(F)(F)F)c1 | < 4.49 |  |
| CCCNc1cc(NC(=O)c2ccc(F)c(F)c2)cc(C(F)(F)F)c1 | 5.92 |  |
| O=C(Nc1cc(NCc2ccccc2)cc(C(F)(F)F)c1)c1cccs1 | 5.54 |  |
| CCCN(C)c1cc(NC(=O)c2c(F)cccc2F)cc(C(F)(F)F)c1 | < 4.49 |  |
| CCCNc1cc(NC(=O)c2ccc(F)cc2)cc(C(F)(F)F)c1 | 5.85 |  |
| CCCNc1cc(NC(=O)c2ccccn2)cc(C(F)(F)F)c1 | < 4.49 |  |
| CCCNc1cc(N)cc(C(F)(F)F)c1 | < 4.49 |  |
| O=C(Nc1cc(NCc2cccs2)cc(C(F)(F)F)c1)c1cccs1 | 5.57 |  |
| CCCNc1cc(NC(=O)c2cccnc2)cc(C(F)(F)F)c1 | 6.03 |  |
| COC(=O)Nc1cc(NC(=O)c2cccs2)cc(C(F)(F)F)c1 | 5.64 |  |
| CCCN(CCC)c1cc(NC(=O)c2cccs2)cc(C(F)(F)F)c1 | < 4.49 |  |
| CCCNc1cc(NC(=O)c2ccncc2)cc(C(F)(F)F)c1 | 5.59 |  |
| CC(C)C(C)Nc1cc(NC(=O)c2cccs2)cc(C(F)(F)F)c1 (stereo not given) | 5.89 |  |

These reach a higher pIC50 [1]. Values come first.

| pIC50 [1] | SMILES | also measured |
| --- | --- | --- |
| 7.13 | CCNc1cc(NC(=O)c2c(F)cccc2F)cc(C(F)(F)F)c1 | solubility thermodynamic [2]: 5 µM (≈ 1.72 µg/mL); microsomal CLint at 1 µM [3]: 115 µL/min/mg; Fu [4]: < 1% |
| 6.96 | CCCNc1cc(NC(=O)c2c(F)cccc2F)cc(C(F)(F)F)c1 | solubility thermodynamic [2]: 7 µM (≈ 2.51 µg/mL); microsomal CLint at 1 µM [3]: 96 µL/min/mg; Fu [4]: < 1%; Papp A→B at 10 µM [5]: 2.7 ×10⁻⁶ cm/s; pIC50 [6]: 5.82 |
| 6.41 | CCCNc1cc(NC(=O)c2cccs2)cc(C(F)(F)F)c1 |  |
| 6.70 | CCCNc1cc(NC(=O)c2ccccc2)cc(C(F)(F)F)c1 | solubility thermodynamic [2]: 8 µM (≈ 2.58 µg/mL); microsomal CLint at 1 µM [3]: 154 µL/min/mg; Fu [4]: < 1%; Papp A→B at 10 µM [5]: 6.2 ×10⁻⁶ cm/s; pIC50 [6]: 6.85; inhibition at 10 µM [7]: 35% |
| 7.04 | CC(C)Nc1cc(NC(=O)c2c(F)cccc2F)cc(C(F)(F)F)c1 | solubility thermodynamic [2]: 1 µM (≈ 0.358 µg/mL); microsomal CLint at 1 µM [3]: 73 µL/min/mg; Fu [4]: < 1%; Papp A→B at 10 µM [5]: 6.9 ×10⁻⁶ cm/s |
| 6.54 | CC(C)Nc1cc(NC(=O)c2cccs2)cc(C(F)(F)F)c1 |  |
| 6.10 | CC(C)CNc1cc(NC(=O)c2cccs2)cc(C(F)(F)F)c1 |  |
